Results reported in ChEMBL document CHEMBL1135500, “Highly antibacterial active aminoacyl penicillin conjugates with acylated bis-catecholate siderophores based on secondary diamino acids and related compounds” (2002).
Values after ≈ are worked out from the molar mass of the structure shown.

Columns and labels:
Assay type in all cases: functional
[1] = test system: Escherichia coli; assay: In vitro antibacterial activity against ATCC 25922 strain of Escherichia coli
Procedure, shortened: (§1)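 MIC by microbroth dilution in Mueller-Hinton broth following NCCLS guidelines.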

[2] = test system: Klebsiella pneumoniae; assay: In vitro antibacterial activity against ATCC 100331 strain of Klebsiella pneumoniae; procedure, shortened: as §1
[3] = test system: Pseudomonas aeruginosa; assay: In vitro antibacterial activity against SG 137 strain of Pseudomonas aeruginosa; procedure, shortened: as §1
[4] = test system: Serratia marcescens; assay: In vitro antibacterial activity against SG 621 strain of Serratia marcescens; procedure, shortened: as §1
[5] = test system: Staphylococcus aureus; assay: In vitro antibacterial activity against SG 511 strain of Staphylococcus aureus; procedure, shortened: as §1
[6] = test system: Stenotrophomonas maltophilia; assay: In vitro antibacterial activity against GN 12873 strain of Stenotrophomonas maltophilia; procedure, shortened: as §1
[7] = test system: Pseudomonas aeruginosa; assay: In vitro antibacterial activity against ATCC 27853 strain of Pseudomonas aeruginosa; procedure, shortened: as §1

Row | Compound | MIC [1] [µg/mL] | MIC [2] [µg/mL] | MIC [3] [µg/mL] | MIC [4] [µg/mL] | MIC [5] [µg/mL] | MIC [6] [µg/mL] | MIC [7] [µg/mL]
1 | COC(=O)Oc1cc(Cl)cc(C(=O)N(C)CCCN(CC(=O)NC(C(=O)NC2C(=O)N3C2SC(C)(C)C3C(=O)O)c2ccccc2)C(=O)c2cc(Cl)cc(OC(=O)OC)c2OC(=O)OC)c1OC(=O)OC (stereo unspecified) | 0.05 (≈ 0.0476 µM) | < 0.005 | < 0.005 | 0.02 (≈ 0.019 µM) | 12.5 (≈ 11.9 µM) | 0.02 (≈ 0.019 µM) | 0.1 (≈ 0.0952 µM)
2 | COC(=O)Oc1cccc2c(=O)n(CCC(=O)Nc3cc(NC(=O)CCn4c(=O)oc5c(OC(=O)OC)cccc5c4=O)cc(C(=O)NC(C(=O)NC4C(=O)N5C4SC(C)(C)C5C(=O)O)c4ccccc4)c3)c(=O)oc12 (stereo unspecified) | 6.25 (≈ 5.86 µM) | 0.2 (≈ 0.188 µM) | 0.05 (≈ 0.0469 µM) | 3.12 (≈ 2.93 µM) | 6.25 (≈ 5.86 µM) | 1.56 (≈ 1.46 µM) | 0.2 (≈ 0.188 µM)
3 | COC(=O)Oc1cccc2c(=O)n(CC(=O)Nc3cc(NC(=O)Cn4c(=O)oc5c(OC(=O)OC)cccc5c4=O)cc(C(=O)NC(C(=O)NC4C(=O)N5C4SC(C)(C)C5C(=O)O)c4ccccc4)c3)c(=O)oc12 (stereo unspecified) | 25 (≈ 24.1 µM) | 1.56 (≈ 1.5 µM) | 0.05 (≈ 0.0482 µM) | 12.5 (≈ 12 µM) | 25 (≈ 24.1 µM) | 3.12 (≈ 3.01 µM) | 1.56 (≈ 1.5 µM)
4 | COC(=O)Oc1cccc(C(=O)N(CCCn2c(=O)oc3c(OC(=O)OC)cccc3c2=O)C(C)CCC(=O)NC(C(=O)NC2C(=O)N3C2SC(C)(C)C3C(=O)O)c2ccccc2)c1OC(=O)OC (stereo unspecified) | 1.56 (≈ 1.6 µM) | 0.2 (≈ 0.205 µM) | 0.1 (≈ 0.102 µM) | 0.1 (≈ 0.102 µM) | 1.56 (≈ 1.6 µM) | 0.4 (≈ 0.409 µM) | 3.12 (≈ 3.19 µM)
5 | CC1(C)S[C@@H]2[C@H](NC(=O)[C@H](N)c3ccccc3)C(=O)N2[C@H]1C(=O)O [AMPICILLIN] | 6.25 (≈ 17.9 µM) | 6.25 (≈ 17.9 µM) | > 100 | 25 (≈ 71.5 µM) | 0.4 (≈ 1.14 µM) | > 100 | > 100
6 | COC(=O)Oc1cccc2c(=O)n(CCC(=O)Nc3cc(NC(=O)CCn4c(=O)oc5c(OC(=O)OC)cccc5c4=O)cc(C(=O)NC(C(=O)NC4C(=O)N5C4SC(C)(C)C5C(=O)O)c4ccc(O)cc4)c3)c(=O)oc12 (stereo unspecified) | 6.25 (≈ 5.78 µM) | 6.25 (≈ 5.78 µM) | 6.25 (≈ 5.78 µM) | 50 (≈ 46.2 µM) | 0.4 (≈ 0.37 µM) | 25 (≈ 23.1 µM) | 6.25 (≈ 5.78 µM)
7 | COC(=O)Oc1cc(Cl)c(Cl)c(C(=O)N(C)CCCN(CC(=O)NC(C(=O)NC2C(=O)N3C2SC(C)(C)C3C(=O)O)c2ccccc2)C(=O)c2c(Cl)c(Cl)cc(OC(=O)OC)c2OC(=O)OC)c1OC(=O)OC (stereo unspecified) | 0.02 (≈ 0.0179 µM) | < 0.005 | 0.05 (≈ 0.0447 µM) | 0.05 (≈ 0.0447 µM) | 3.12 (≈ 2.79 µM) | 0.05 (≈ 0.0447 µM) | 0.1 (≈ 0.0893 µM)
8 | COC(=O)Oc1cccc2c(=O)n(-c3cc(C(=O)NC(C(=O)NC4C(=O)N5C4SC(C)(C)C5C(=O)O)c4ccccc4)cc(-n4c(=O)oc5c(OC(=O)OC)cccc5c4=O)c3)c(=O)oc12 (stereo unspecified) | 25 (≈ 27.1 µM) | 6.25 (≈ 6.77 µM) | 0.2 (≈ 0.216 µM) | 12.5 (≈ 13.5 µM) | 25 (≈ 27.1 µM) | 0.78 (≈ 0.844 µM) | 1.56 (≈ 1.69 µM)
9 | C[C@@H](O)[C@H]1C(=O)N2C(C(=O)O)=C(S[C@@H]3CN[C@H](C(=O)N(C)C)C3)[C@H](C)[C@H]12 [MEROPENEM] | 0.04 (≈ 0.104 µM) | 0.04 (≈ 0.104 µM) | 0.2 (≈ 0.522 µM) | 0.06 (≈ 0.156 µM) | 0.1 (≈ 0.261 µM) | > 100 | 0.4 (≈ 1.04 µM)
10 | CC1(C)S[C@@H]2[C@H](NC(=O)[C@H](NC(=O)N3CCNC3=O)c3ccccc3)C(=O)N2[C@H]1C(=O)O [AZLOCILLIN] | 6.25 (≈ 13.5 µM) | 6.25 (≈ 13.5 µM) | 6.25 (≈ 13.5 µM) | 50 (≈ 108 µM) | 0.4 (≈ 0.867 µM) | 25 (≈ 54.2 µM) | 6.25 (≈ 13.5 µM)
11 | COC(=O)Oc1cccc(C(=O)N(CCCCn2c(=O)oc3c(OC(=O)OC)cccc3c2=O)CC(=O)NC(C(=O)NC2C(=O)N3C2SC(C)(C)C3C(=O)O)c2ccccc2)c1OC(=O)OC (stereo unspecified) | 0.01 (≈ 0.0105 µM) | < 0.005 | 0.04 (≈ 0.0421 µM) | < 0.005 | 2.5 (≈ 2.63 µM) | 0.04 (≈ 0.0421 µM) | 0.156 (≈ 0.164 µM)

Results, then the compound that gave them:

Row | MIC [1] [µg/mL] | MIC [2] [µg/mL] | MIC [3] [µg/mL] | MIC [4] [µg/mL] | MIC [5] [µg/mL] | MIC [6] [µg/mL] | MIC [7] [µg/mL] | Compound
12 | 0.01 (≈ 0.0107 µM) | < 0.005 | 0.01 (≈ 0.0107 µM) | < 0.005 | 5 (≈ 5.35 µM) | 0.005 (≈ 0.00535 µM) | 0.16 (≈ 0.171 µM) | CC(=O)Oc1cccc(C(=O)NCCCCN(CC(=O)NC(C(=O)NC2C(=O)N3C2SC(C)(C)C3C(=O)O)c2ccc(O)cc2)C(=O)c2cccc(OC(C)=O)c2OC(C)=O)c1OC(C)=O (stereo unspecified)
13 | < 0.005 | < 0.005 | < 0.005 | < 0.005 | 5 (≈ 5.45 µM) | 0.005 (≈ 0.00545 µM) | 0.05 (≈ 0.0545 µM) | CC(=O)Oc1cccc(C(=O)NCCCCN(CC(=O)NC(C(=O)NC2C(=O)N3C2SC(C)(C)C3C(=O)O)c2ccccc2)C(=O)c2cccc(OC(C)=O)c2OC(C)=O)c1OC(C)=O (stereo unspecified)
14 | 0.02 (≈ 0.0218 µM) | < 0.005 | 0.005 (≈ 0.00545 µM) | 0.05 (≈ 0.0545 µM) | 3.12 (≈ 3.4 µM) | 0.02 (≈ 0.0218 µM) | 0.08 (≈ 0.0872 µM) | CC(=O)Oc1cccc(C(=O)N(C)CCCN(CC(=O)NC(C(=O)NC2C(=O)N3C2SC(C)(C)C3C(=O)O)c2ccccc2)C(=O)c2cccc(OC(C)=O)c2OC(C)=O)c1OC(C)=O (stereo unspecified)
15 | 0.78 (≈ 0.877 µM) | 0.1 (≈ 0.112 µM) | 0.4 (≈ 0.449 µM) | 0.78 (≈ 0.877 µM) | 3.12 (≈ 3.51 µM) | 0.78 (≈ 0.877 µM) | 0.78 (≈ 0.877 µM) | CC(=O)Oc1cccc(C(=O)NCCN(CC(=O)NC(C(=O)NC2C(=O)N3C2SC(C)(C)C3C(=O)O)c2ccccc2)C(=O)c2cccc(OC(C)=O)c2OC(C)=O)c1OC(C)=O (stereo unspecified)
16 | 0.4 (≈ 0.402 µM) | < 0.05 | 0.1 (≈ 0.101 µM) | 0.4 (≈ 0.402 µM) | 0.78 (≈ 0.785 µM) | < 0.05 | 0.2 (≈ 0.201 µM) | CC(=O)Oc1cccc(C(=O)NCCCCN(Cc2ccccc2C(=O)NC(C(=O)NC2C(=O)N3C2SC(C)(C)C3C(=O)O)c2ccccc2)C(=O)c2cccc(OC(C)=O)c2OC(C)=O)c1OC(C)=O (stereo unspecified)
17 | 0.78 (≈ 0.85 µM) | 0.4 (≈ 0.436 µM) | 0.2 (≈ 0.218 µM) | 3.12 (≈ 3.4 µM) | 0.78 (≈ 0.85 µM) | 50 (≈ 54.5 µM) | 0.78 (≈ 0.85 µM) | CC(=O)Oc1ccc(C(=O)NCCCCN(CC(=O)NC(C(=O)NC2C(=O)N3C2SC(C)(C)C3C(=O)O)c2ccccc2)C(=O)c2ccc(OC(C)=O)c(OC(C)=O)c2)cc1OC(C)=O (stereo unspecified)
18 | 0.02 (≈ 0.0204 µM) | 0.005 (≈ 0.00509 µM) | 0.04 (≈ 0.0407 µM) | 0.02 (≈ 0.0204 µM) | 5 (≈ 5.09 µM) | 0.08 (≈ 0.0815 µM) | 0.31 (≈ 0.316 µM) | COC(=O)Oc1cccc(C(=O)N(C)CCCN(CC(=O)NC(C(=O)NC2C(=O)N3C2SC(C)(C)C3C(=O)O)c2ccccc2)C(=O)c2cccc(OC(=O)OC)c2OC(=O)OC)c1OC(=O)OC (stereo unspecified)
19 | < 0.005 | < 0.005 | < 0.005 | 0.02 (≈ 0.0175 µM) | 6.25 (≈ 5.48 µM) | 0.02 (≈ 0.0175 µM) | 0.05 (≈ 0.0439 µM) | COC(=O)Oc1cc(Br)cc(C(=O)N(C)CCCN(CC(=O)NC(C(=O)NC2C(=O)N3C2SC(C)(C)C3C(=O)O)c2ccccc2)C(=O)c2cc(Br)cc(OC(=O)OC)c2OC(=O)OC)c1OC(=O)OC (stereo unspecified)
20 | 1.56 (≈ 1.57 µM) | 0.2 (≈ 0.201 µM) | 0.04 (≈ 0.0402 µM) | 0.24 (≈ 0.241 µM) | 6.25 (≈ 6.29 µM) | < 0.05 | 0.4 (≈ 0.402 µM) | CC(=O)Oc1cccc(C(=O)N(C)CCCN(Cc2ccccc2C(=O)NC(C(=O)NC2C(=O)N3C2SC(C)(C)C3C(=O)O)c2ccccc2)C(=O)c2cccc(OC(C)=O)c2OC(C)=O)c1OC(C)=O (stereo unspecified)
21 | 100 (≈ 108 µM) | 3.12 (≈ 3.38 µM) | 0.4 (≈ 0.433 µM) |  | 25 (≈ 27.1 µM) | 1.56 (≈ 1.69 µM) | 3.12 (≈ 3.38 µM) | CC(=O)Oc1cccc(C(=O)Nc2cc(NC(=O)c3cccc(OC(C)=O)c3OC(C)=O)cc(C(=O)NC(C(=O)NC3C(=O)N4C3SC(C)(C)C4C(=O)O)c3ccccc3)c2)c1OC(C)=O (stereo unspecified)
